HIV Rev-RRE inh – HIV Rev-RRE protein-RNA interaction inhibition; P05866; AID 704; hit rate 0.79% among 97,000; Rev peptide-RRE RNA binding, FRET; inhibition, % at 8 µM;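 active = inhibition above the screen-wide mean plus 3 SD, cut at about 35% in these data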;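 also: 0% = median DMSO wells and 100% = median Neomycin B control wells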
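Test system: Cy5-tagged RRE RNA duplex with fluorescein-tagged Rev peptide; Probe or stimulus: labelled Rev peptide; Schedule: 5 min preincubation and 15 min binding, 25 °C; Signal: FRET fluorescence readout; Evaluation: % inhibition from 671/540 nm acceptor-to-donor ratio, scaled between controls; Control set: DMSO and neomycin B.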
Measles CPE – protection of cells from measles virus; Measles virus-infected cells, CPE protection, absorbance; protection (pct of control), % at 4 µM; hit rate 1.5% among 140,000; in the data active = protection mostly above about 24%, no sharp cut-off; inactive = mostly below about 26%
IL1B NFkB inh – blocks IL-1B driven NFkB nuclear translocation in HUVEC cells; HUVEC IL-1B NFkB p65 nuclear translocation imaging; inhibition, % at 2 µM; hit rate 0.43% among 94,000;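 active = inhibition above about 30% together with a positive call from visual inspection of the well image, limit read from the data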;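 also: nuclear over cytoplasmic p65 intensity ratio measured by imaging; 0% = IL-1B stimulated DMSO wells and 100% = unstimulated DMSO wells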
FAK blocker – blocks human focal adhesion kinase activity. Q05397. biochemical FAK kinase activity assay. inhibition, %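 (tested at 7 µM)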. hit rate 0.84% among 97,000. AID 727; in the data active = inhibition above about 19%;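 also: 0% = DMSO and 100% = reference compound high control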
Target sequence (Q05397 whole entry, looked up): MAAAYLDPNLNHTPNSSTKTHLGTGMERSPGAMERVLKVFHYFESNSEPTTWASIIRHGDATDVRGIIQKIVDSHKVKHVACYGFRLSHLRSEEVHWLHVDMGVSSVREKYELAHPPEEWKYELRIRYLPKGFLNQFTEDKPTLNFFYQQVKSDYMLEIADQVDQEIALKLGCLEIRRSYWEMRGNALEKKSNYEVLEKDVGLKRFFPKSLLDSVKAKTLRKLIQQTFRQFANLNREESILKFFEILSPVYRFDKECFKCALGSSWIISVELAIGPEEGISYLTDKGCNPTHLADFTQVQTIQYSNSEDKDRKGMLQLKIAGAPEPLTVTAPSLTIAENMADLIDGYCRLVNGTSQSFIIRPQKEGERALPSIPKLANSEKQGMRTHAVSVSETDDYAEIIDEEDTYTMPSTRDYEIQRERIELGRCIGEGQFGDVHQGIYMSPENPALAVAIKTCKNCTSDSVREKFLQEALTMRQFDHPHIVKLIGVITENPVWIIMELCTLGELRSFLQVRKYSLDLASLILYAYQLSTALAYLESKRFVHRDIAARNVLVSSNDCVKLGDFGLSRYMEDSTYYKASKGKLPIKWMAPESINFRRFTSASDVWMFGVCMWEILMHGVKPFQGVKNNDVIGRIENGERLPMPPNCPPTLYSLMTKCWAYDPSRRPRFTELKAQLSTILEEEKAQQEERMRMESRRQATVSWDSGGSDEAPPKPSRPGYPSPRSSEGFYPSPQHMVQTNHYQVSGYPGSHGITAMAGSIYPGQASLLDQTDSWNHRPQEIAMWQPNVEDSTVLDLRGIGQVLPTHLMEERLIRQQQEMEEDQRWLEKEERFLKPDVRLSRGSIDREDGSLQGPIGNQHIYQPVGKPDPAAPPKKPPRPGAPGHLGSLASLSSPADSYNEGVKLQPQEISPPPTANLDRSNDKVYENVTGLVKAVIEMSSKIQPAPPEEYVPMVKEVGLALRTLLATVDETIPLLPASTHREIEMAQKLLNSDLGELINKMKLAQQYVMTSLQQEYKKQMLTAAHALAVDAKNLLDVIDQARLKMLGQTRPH
NFkB transloc pot – enhances IL-1B driven NFkB nuclear translocation. hit rate 0.3% among 94,000. HUVEC IL-1B NFkB p65 nuclear translocation imaging. activation, % at 2 µM;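 active = activation above 40%, about the mean plus 3 SD, also judged a hit on visual image review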;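 also: percent activation is computed from the nuclear over cytoplasmic p65 intensity ratio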
HUVEC tox IL1B – toxic to HUVEC cells under IL-1B stimulation | cell count reduction, % at 2 µM | hit rate 0.41% among 94,000 | HUVEC cell count loss, Hoechst imaging, IL-1B stimulated;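 active = cell count reduction more than 3 SD above the screen-wide mean, cut at about 70% in these data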;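 also: normalized per plate to untreated control cells as the no-loss baseline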
* = called active by the depositor; ? = inconclusive; . = no result given; [ ] = another dose, or the depositor's remark. Hits are enriched below; roughly 3.3% of the tested compounds scored in any of these assays.

SMILES | HIV Rev-RRE inh | Measles CPE | IL1B NFkB inh | FAK blocker | NFkB transloc pot | HUVEC tox IL1B
Cn1cc(S(=O)(=O)N2CCN(c3cccc(C(F)(F)F)c3)CC2)c(=O)n(C)c1=O | 4.8 | 3.6 | 56.4* | 1.9 | -56.4 | -5.6
Cc1cc(C)n(-c2nc(N(c3ccccc3)c3ccccc3)nc(-n3nc(C)cc3C)n2)n1 | -1.8 | 1.8 | 3.9 | 3.7 | -3.9 | -14.4
Cc1cc(=O)n2ccsc2n1 | . | 2.5 | . | . | . | .
CCC(C)NS(=O)(=O)c1ccc(OCC(=O)NCc2cccnc2)cc1 (stereo not given) | 3.2 | 16.3 | 98.3* | 0.7 | -98.2 | 79.9*
CCCCNC(=S)Nc1ccccc1F | 0.5 | 11.2 | 5.5 | -1.1 | -5.5 | 89.6*
O=C(CCNC(=O)Cn1ccc2ccccc2c1=O)NCCc1ccc(Cl)cc1 | . | 25.3 | . | . | . | .
CC(C)OC(=O)c1ccc(Cn2nnc3ccccc3c2=O)cc1 | 16.9 | 38.7* | -17.0 | 0.7 | 17.0 | -17.5
CC1CCc2c(C(=O)Nc3ccc(OC(F)(F)F)cc3)csc2C1 (stereo not given) | . | 13.3 | . | . | . | .
COc1ccc(NC(=O)c2cccnc2SC)cc1S(=O)(=O)N1CCCCC1 | . | 6.9 | . | . | . | .
O=C(CSCc1ccc(Cl)cc1)Nc1ccc(S(=O)(=O)N2CCOCC2)cc1 | . | 5.7 | . | . | . | .
O=C(Nc1nc(-c2ccccc2)ns1)c1cccs1 | 5.1 | 33.2* | 10.0 | -1.4 | -10.0 | 1.9
COc1ccc(Cc2noc(COc3ccc(Cl)cc3)n2)cc1 | 13.5 | 5.0 | 1.4 | 1.8 | -1.4 | 0.8
Cc1ccc(C)c(C(=O)Cn2ncc(Cl)c(Cl)c2=O)c1 | -5.9 | 21.6 | 43.3* | -1.1 | -43.3 | 15.3
CCc1ccc(S(=O)(=O)NCc2cn3ccccc3n2)s1 | 0.9 | 3.2 | -1.6 | -0.3 | 1.6 | 9.5
COC(=O)CCC(=O)COc1ccccc1C#N | 6.3 | 40.5* | -8.2 | 1.5 | 8.2 | -56.4
COc1ccc(C(=O)Nc2nnc(-c3ccco3)s2)cc1 | 7.2 | 3.9 | -3.6 | -2.2 | 3.6 | 24.9
CC1=Nn2c(nc(-c3ccccc3)c2-c2ccccc2)N(CC(N)=O)C(=O)C1 | -0.4 | 1.8 | -20.7 | -10.2 | 20.7 | -2.0
CCOC(=O)c1ccc2c(c1)N(CC)/C(=C\C=C1/SC(=S)N(CC)C1=O)N2CC | 133.3*[fluorescence artefact?] | . | -43.7 | -1.9 | ? | -26.7
O=C(NCc1nc2ccccc2[nH]1)c1cc2ccccc2oc1=O | -3.9 | 86.1* | -18.6 | -4.2 | 18.6 | 9.0
COc1ccc(-c2c(C#N)c(SCC(=O)Nc3ccccc3)nc3c2CCCC3)cc1 | 15.1 | . | 4.6 | -0.5 | -4.6 | 6.1
O=c1[nH]c2ccc(Cl)cc2c(-c2ccccc2)c1N1CCOCC1 | . | 22.4 | . | . | . | .
CC1(C)CC(=O)C2=C(C1)Nc1cc3c(cc1C2c1ccc2c(c1)OCO2)OCO3 (stereo not given) | -0.8 | 12.0 | -4.2 | 8.2 | 4.2 | 7.2
C=CCN1C(=O)CSc2ccc(C(=O)OCC)cc21 | 3.4 | 6.5 | -2.1 | 4.5 | 2.1 | 10.2
COC(=O)c1c(NC(=O)c2ccco2)sc(C)c1C | 7.1 | 11.2 | 27.1 | -0.2 | -27.1 | -14.4
O=C(CNS(=O)(=O)c1ccccc1)NCC(=O)OCc1ccc(C(=O)c2ccccc2)cc1 | . | 22.0 | . | . | . | .
SMILES | HIV Rev-RRE inh | Measles CPE | IL1B NFkB inh | FAK blocker | NFkB transloc pot | HUVEC tox IL1B
CN1CCc2nc(SCc3ccc(Cl)cc3)c(C#N)c(-c3cccs3)c2C1 | 40.2* | . | 8.4 | 7.2 | -8.4 | 9.6
N#CC1=C(SCC(=O)c2cc3ccccc3oc2=O)NC(=O)C(C#N)C12CCCC2 (stereo not given) | 112.6*[fluorescence artefact?] | 6.9 | 14.4 | 3.2 | -14.4 | -5.0
O=C(NCc1ccc2c(c1)OCO2)c1cc2ccccc2o1 | 8.5 | 18.8 | 17.7 | 4.5 | -17.7 | 6.1
Cc1ccc(S(=O)(=O)N2CCCCC2)cc1NC(=O)COC(=O)Cc1cccc(C(F)(F)F)c1 | . | 5.7 | . | . | . | .
O=C1CC(NC23CC4CC(CC(C4)C2)C3)C(=O)N1c1ccc2c(c1)OCO2 (stereo not given) | 2.4 | 31.5* | -13.5 | -5.3 | 13.5 | -2.9
CCN(CC)C(=O)/C(=C\c1cccc([N+](=O)[O-])c1)NC(=O)c1ccco1 | . | 12.7 | . | . | . | .
Cc1cc(C)c2c(N)c3cccc(C)c3nc2n1 | . | 0.1 | . | . | . | .
Cc1ccc(OCC(O)CN2C(=O)NC(C)(C)C2=O)cc1 (stereo not given) | 3.8 | 13.1 | -31.1 | -1.3 | 31.1 | -46.4
Cc1c(NC(=O)c2noc(C(C)C)c2[N+](=O)[O-])c(=O)n(-c2ccccc2)n1C | 8.9 | 29.2* | -19.2 | -2.1 | 19.2 | 3.1
CC(C)c1ccc(-c2nc(N3CCCC3)nc3n[nH]c(N)c23)cc1 | . | 23.6 | . | . | . | .
Cc1nn(-c2ccccc2)c(N)c1Sc1cccc([N+](=O)[O-])c1 | . | 7.8 | . | . | . | .
CC(c1ccccc1)n1cc(C(=O)NCC2CCCO2)nn1 (stereo not given) | 5.9 | 9.2 | -24.9 | -5.3 | 24.9 | -17.5
COc1ccc(C(=O)/C=C/c2ccc(N3CCCCC3)c([N+](=O)[O-])c2)c(OC)c1 | . | 49.9* | . | . | . | .
Cc1ccc(C(=O)OCn2ncc(Cl)c(Cl)c2=O)cc1 | -3.5 | 1.1 | 79.4* | 0.6 | -79.4 | 19.8
Cc1csc(NC(=O)c2ccccc2C(=O)O)n1 | 4.7 | 5.1 | 24.9 | 5.0 | -24.9 | 86.3*
Cc1ccc2[nH]c3c(N4CCN(Cc5ccccc5)CC4)ncnc3c2c1 | 10.8 | 20.5 | . | 17.2 | . | .
Cc1ccc2nc3sc(C(=O)N4CCOCC4)c(N)c3cc2c1 | 11.0 | 4.1 | 4.3 | 0.5 | -4.2 | 11.8
CCOc1ccc(C(=O)Nc2ccc(N3CCCC3)cc2)cc1 | 8.0 | 27.6 | -0.8 | 17.5 | 0.8 | -22.8
O=C(CSc1nc(-c2ccco2)cc(C(F)(F)F)n1)N1CCN(Cc2ccccc2)CC1 | -4.2 | 17.8 | -34.5 | -0.5 | 34.5 | -2.0
O=C(NC1CCCc2ccccc21)c1ccccc1 (stereo not given) | . | 4.9 | . | . | . | .
COCc1cc(C)c2c(N)c(C#N)sc2n1 | 12.0 | 9.5 | 30.6* | 0.3 | -30.6 | 20.8
Cc1nc(N)sc1C(=O)Nc1ccccc1 | -0.4 | 35.2* | -11.5 | 3.1 | 11.5 | 4.7
Cc1ccc(Cn2c(SCCN3CCCCC3)nc3c2c(=O)n(C)c(=O)n3C)cc1 | 12.3 | 10.2 | 3.0 | 4.0 | -3.0 | 13.5
CCOC(=O)N1CCN(C(=O)CN(c2ccc(OCc3ccccc3)cc2)S(C)(=O)=O)CC1 | 0.7 | 27.7* | -16.9 | 1.3 | 16.9 | -82.1
CCN(CC)S(=O)(=O)c1ccc(NC(=O)COC(=O)c2ccc(-n3nc(C)cc3C)cc2)cc1 | 11.8 | 9.5 | 1.8 | -2.3 | -1.8 | -3.5
Cc1ccc(C(=O)C[n+]2cc(Br)cc(Br)c2)cc1[N+](=O)[O-] | . | 7.9 | . | . | . | .
Cc1nn(-c2ccccc2)c(N)c1Sc1ccccc1[N+](=O)[O-] | . | 46.0* | . | . | . | .
CCOc1ccc(N=C(NN)c2ccc3ccccc3n2)cc1 | . | 2.4 | . | . | . | .
Cc1ccc(C)c(OCC(O)CN2CCN(CCN3C(=O)c4cccc5cccc(c45)C3=O)CC2)c1 (stereo not given) | . | 3.8 | . | . | . | .
Cc1ccc(-c2nnc3n2CCCCC3)cc1 | 0.8 | 28.9* | -18.7 | 0.0 | 18.7 | -129.4
